From ChEMBL document CHEMBL1130202, “Biologically active heteroarotinoids exhibiting anticancer activity and decreased toxicity” (J Med Chem, 1997)
Activity calls are given as the source filed them. No cut-off for these calls is given here.

Key:
[1] = organism: Mus musculus; test: Alopecia in mice observed at low dose with Hypervitaminosis; 0/16; format: functional, organism-based
[2] = organism: Mus musculus; test: Effect of compound on serum triglycerides levels in mice at mid dose 2 on day 36; format: functional
How it was run: (§1)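 Male B6D2F1 mice were gavaged daily with compound in corn oil at low, mid 1, mid 2 or high dose. Serum triglycerides and circulating white blood cells were measured on the stated day (8, 29, 36, 65). Values are group mean ± SD expressed as % relative to corn-oil vehicle, with significance at p ≤ 0.05.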

[3] = organism: Mus musculus; test: Effect of compound on serum triglycerides levels in mice at mid dose 2 on day 8; format: functional; how it was run: as §1
[4] = organism: Mus musculus; test: Enlarged lymph in gross pathological observations in mice with hypervitaminosis A at mid dose 2 with gross observations/total number of mice in group; 1/16; format: functional, organism-based
[5] = organism: Mus musculus; test: Skin scaling in mice at mid dose 1 with Hypervitaminosis; 0/16; format: functional, organism-based
[6] = organism: Mus musculus; test: Mortality rate in mice in high dose; format: functional
How it was run: (§2)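 Male B6D2F1 mice given compound daily by gavage in corn oil at the stated dose levels, with corn oil vehicle controls. Deaths counted as animals found dead or sacrificed moribund, with day(s) of death recorded. Heteroarotinoid groups ran to day 65 and low-dose reference groups to day 25.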

[7] = organism: Mus musculus; test: Mortality rate in mice in low dose; format: functional; how it was run: as §2
[8] = organism: Mus musculus; test: Fracture incidence in mouse at high dose; 3/8
[9] = organism: Mus musculus; test: Effect of compound on serum Alkaline phosphatase levels in mice at mid dose 2 on day 29; format: functional
How it was run: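 Male B6D2F1 mice dosed daily by oral gavage in corn oil at low, mid 1, mid 2 or high dose. Blood sampled on set days (8, 29, 36, 65) for clinical chemistry, serum alkaline phosphatase and triglycerides. Group mean ± SD reported as % relative to vehicle 1; significance p < 0.05 versus corn oil vehicle.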

[10] = organism: Mus musculus; test: Enlarged spleen in Gross pathological observations in mice with hypervitaminosis A at high dose with gross observations/total number of mice in group; 4/16; format: functional, organism-based
[11] = organism: Mus musculus; test: Compound toxicity determined by total dose to termination (day 25/65) in high dose; format: functional
How it was run: (§3)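 Male B6D2F1 mice given daily oral gavage in corn oil; dosages increased during the study (day 30 or day 51 depending on compound). Cumulative dose in mg/kg administered up to termination (day 65, or day 25 for TTNPB 0.01/0.05 mg/kg/day groups).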

[12] = organism: Mus musculus; test: Compound toxicity determined by total dose to termination (day 25/65) in mid dose 1; format: functional; how it was run: as §3
[13] = organism: Mus musculus; test: Compound toxicity determined by total dose to termination (day 25/65) in mid dose 2; format: functional
[14] = organism: Mus musculus; test: Fracture incidence in mouse at high dose; 4/7
[15] = organism: Mus musculus; test: Effect of compound on Spleen to body weight ratios in mice at low dose; format: functional
How it was run: (§4)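 Male B6D2F1 mice dosed daily by gavage with compound in corn oil; vehicle 1 (corn oil) controls run to termination on day 65. Low, mid 1, mid 2 and high dose groups, with dosage increases partway through the study. Organ-to-body weight ratios (×1000) taken at necropsy on day 65, reported as mean ± SD for 4 to 8 animals and as % difference from vehicle.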

[16] = organism: Mus musculus; test: Alopecia in mice observed at low dose with Hypervitaminosis; 1/16; format: functional, organism-based
[17] = organism: Mus musculus; test: Alopecia in mice observed at mid dose 2 with Hypervitaminosis; 1/16; format: functional, organism-based
[18] = organism: Mus musculus; test: Avoiding pressure on limbs in mice at mid dose 1 with Hypervitaminosis; 0/16; format: functional, organism-based; conditions: Limb
[19] = organism: Mus musculus; test: Enlarged lymph in gross pathological observations in mice with hypervitaminosis A at mid dose 2 with gross observations/total number of mice in group; 2/16; format: functional, organism-based
[20] = organism: Mus musculus; test: Enlarged spleen in Gross pathological observations in mice with hypervitaminosis A at mid dose 1 with gross observations/total number of mice in group; 0/16; format: functional, organism-based
[21] = organism: Mus musculus; test: Fracture incidence in mouse at high dose; 2/8
[22] = test system: Mus musculus; test: Effect of compound on Spleen to body weight ratios in mice at 0.4 mg/kg/day dose on day 65; dead by day 65; format: functional, organism-based; how it was run: as §4
[23] = test system: Mus musculus; test: Effect of compound on adrenal to body weight ratios in mice at 0.1 mg/kg/day dose; all the animals died by day 65; format: functional, organism-based
[24] = test system: Mus musculus; test: Effect of compound on adrenal to body weight ratios in mice at 0.8 mg/kg/day dose; all the animals died by day 65; format: functional, organism-based
[25] = test system: Mus musculus; test: Effect of compound on right testicle to body weight ratios in mice at 0.05 mg/kg/day dose; all the animals died by day 65; format: functional, organism-based
[26] = test system: Mus musculus; test: Total dose of 10% weight loss in mice at 0.05 mg/kg/day; format: functional
[27] = test system: Mus musculus; test: Effect of compound on thymus to body weight ratios in mice at 0.8 mg/kg/day dose; all the animals died by day 65; format: functional, organism-based
How it was run: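 Male B6D2F1 mice were dosed daily by gavage in corn oil, with TTNPB given at 0.1–0.8 or 0.01/0.05 mg/kg/day. Thymus-to-body weight ratio (×1000) was taken at necropsy on day 65 against vehicle 1, or on day 25 for the 0.01/0.05 groups against vehicle 2. Mean ± SD of 4–8 animals, reported as % difference from vehicle.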

[28] = test system: Mus musculus; test: Alopecia observed at 0.8 mg/kg/day dose in mice with hypervitaminosis; 3/16; format: functional, organism-based
[29] = test system: Mus musculus; test: Avoiding pressure on limbs at 0.4 mg/kg/day dose in mice with hypervitaminosis; 0/16; format: functional, organism-based; conditions: Limb
[30] = test system: Mus musculus; test: Avoiding pressure on limbs at 0.8 mg/kg/day dose in mice hypervitaminosis; 0/16; format: functional, organism-based; conditions: Limb
[31] = test system: Mus musculus; test: Alopecia observed at 0.2 mg/kg/day dose with hypervitaminosis; 10/16; format: functional, organism-based
[32] = test system: Mus musculus; test: Enlarged spleen in Gross pathological observations with hypervitaminosis A in mice at 0.1 mg/kg/day dose with gross observations/total number of animals in group; 4/16; format: functional, organism-based
[33] = test system: Mus musculus; test: Enlarged spleen in gross pathological observations with hypervitaminosis A at 0.05 mg/kg/day dose with gross observations/total number of animals in group; 5/8; format: functional, organism-based
[34] = test system: Mus musculus; test: Approximate day to determine 10% weight loss in mice at 0.01 mg/kg/day; format: functional
How it was run: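 Male B6D2F1 mice dosed daily by gavage in corn oil; body weights followed to termination (day 65, or day 25 for TTNPB 0.01/0.05 mg/kg/day groups) and compared with the matching vehicle group. Value is approximate day of onset of 10% body weight reduction versus vehicle.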

[35] = test system: Mus musculus; test: Calculated 30-day maximally tolerated dose based on 10% weight loss in mice at 0.05 mg/kg/day; format: functional
[36] = Mortality rate in mice at 0.01 mg/kg/day; format: ADME, organism-based; conditions: mouse, in vivo; how it was run: as §2
[37] = Mortality rate in mice at 0.05 mg/kg/day; format: ADME, organism-based; conditions: mouse, in vivo; how it was run: as §2
[38] = Mortality rate in mice at 0.1 mg/kg/day; range (12-24); format: ADME, organism-based; conditions: mouse, in vivo; how it was run: as §2
[39] = Mortality rate in mice at 0.4 mg/kg/day; range (8-19); format: ADME, organism-based; conditions: mouse, in vivo; how it was run: as §2
[40] = test system: Mus musculus; test: Effects of retinoids on thymus to body weight ratios in mice at 0.05 mg/kg/day dose
[41] = test system: Mus musculus; test: Effect of compound on Spleen to body weight ratios in mice at 0.05 mg/kg/day dose; measured on day 25

CC(/C=C/C=C(\C)c1ccc2c(c1)C(C)(C)CCO2)=C\C(=O)O
Activity [1]: inactive | Activity [2]: 195.9 | Activity [3]: 112.3 | Activity [4]: inactive | Activity [5]: inactive | Mortality [6]: 0 day of death | Mortality [7]: 0 day of death | Activity [8]: Weak activity

C/C(=C\c1ccc(C(=O)O)cc1)c1ccc2c(c1)C(C)(C)CCO2
Activity [9]: 106.3 | Activity [10]: Weak activity | Total dose [11]: 1176.8 mg/kg | Total dose [12]: 294.2 mg/kg | Total dose [13]: 588.4 mg/kg | Activity [14]: Weak activity

CC(/C=C/C=C(\C)c1ccc2c(c1)C(C)(C)CCS2)=C\C(=O)O
Activity [15]: 2.1 | Activity [16]: inactive | Activity [17]: inactive | Activity [18]: inactive | Activity [19]: inactive | Activity [20]: inactive | Activity [21]: Weak activity

C/C(=C\c1ccc(C(=O)O)cc1)c1ccc2c(c1)C(C)(C)CCC2(C)C
Activity [22]: Toxic | Activity [23]: Toxic | Activity [24]: Toxic | Activity [25]: Toxic | Dose [26]: 0.4 mg/kg | Activity [27]: Toxic | Activity [28]: inactive | Activity [29]: inactive | Activity [30]: inactive | Activity [31]: Weak activity | Activity [32]: Weak activity | Activity [33]: Weak activity | Activity [34]: >25 | Max tolerated dose [35]: 0.001 mg/kg | Mortality [36]: 0 day of death | Mortality [37]: 3 day of death | Mortality [38]: 7 day of death | Mortality [39]: 14 day of death | Activity [40]: Toxic | Activity [41]: Toxic
